A short description of data set [1]: Inhibition of human cPLA2-alpha assessed as cleavage of 7-hydroxycoumarinyl-gamma-linolenate. The procedure, abridged: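 Substrate 90 µM GLU with 120 µM DTPC. Compounds in DMSO tested in duplicate. Fluorescence (ex 355/em 460 nm) read every 4 min for 84 min; inhibition from slope. IC50 averaged from at least two independent runs.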
Data set [2] can be described thus: Inhibition of cPLA2-alpha in Sprague-Dawley rat whole blood assay in presence of A23187. The class given is tissue-based. The procedure, abridged: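 Heparinized blood from male Sprague-Dawley rats, taken by cardiac puncture. Preincubated 15 min at 37 °C with compound in DMSO, then stimulated 10 min at 37 °C with 5 µM A23187 (final). Stopped with 20 mM EDTA; plasma precipitated with cold methanol at −80 °C. TXB2 measured by immunoassay; IC50 values averaged from at least two independent runs.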

Data set [3] in a line: Clearance in Sprague-Dawley rat at 2 mg/kg, iv. The class given is ADME, organism-based. The arrangement: dose 2 mg/kg, route intravenous. The conditions noted are these: in vivo. The procedure, abridged: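 Male Sprague-Dawley rats, 200–300 g, n = 3, given a single 2 mg/kg tail-vein bolus in 50% PEG-400/50% DMSO. Blood drawn via jugular cannula over 24 h and plasma acidified with HCl. Plasma levels measured by LC/MS/MS after acetonitrile precipitation with internal standard; quantitation limit 5 ng/mL. Clearance from non-compartmental analysis.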

Data set [4] in a line: Oral bioavailability in Sprague-Dawley rat at 25 mg/kg administered through MC/TW formulation. It is filed as ADME, organism-based. The following applies: in vivo. The procedure, abridged: (§1)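 Overnight-fasted male Sprague-Dawley rats (n = 3) gavaged in MC/TW or Phosal vehicle; compound at 37.5 mg/mL, diluted with water, dosed at 4 mL/kg. Jugular blood taken over 24 h; plasma analysed by LC/MS/MS. F calculated as the dose-normalized oral/iv AUC ratio, iv reference 2 mg/kg.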

The nature of data set [5]: Oral bioavailability in Sprague-Dawley rat at 25 mg/kg administered through Phosal formulation. The class given is ADME, organism-based. The conditions noted are these: in vivo. In short, it runs like this: as §1
A short description of data set [6]: Oral bioavailability in Sprague-Dawley rat at 5 mg/kg administered through MC/TW formulation. It is filed as ADME, organism-based. The following applies: in vivo. In short, it runs like this:
as §1

The nature of data set [7]: Oral bioavailability in Sprague-Dawley rat at 10 mg/kg administered through Phosal formulation. It is filed as ADME, organism-based. The following applies: in vivo.
Data set [8] can be described thus: Clearance in Beagle dog at 2 mg/kg, iv. It is filed as ADME, organism-based, Canis lupus familiaris. The arrangement: dose 2 mg/kg, route intravenous. The conditions noted are these: in vivo. In short, it runs like this:
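Male Beagle dogs, 8.5–13.0 kg, n = 3, fasted overnight, given 2 mg/kg iv in 20% DMSO/80% PEG-200. Saphenous blood sampled over 24 h and plasma acidified to about pH 4. Analysed by LC/MS/MS with internal standard. Clearance by non-compartmental methods.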

Data set [9] in a line: Oral bioavailability in Beagle dog at 50 mg/kg administered through MC/TW formulation. The class given is ADME, organism-based, Canis lupus familiaris. The conditions noted are these: in vivo. The procedure, abridged:
(§2)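 Fasted male Beagle dogs (n = 3) dosed orally in MC/TW or Phosal formulation, volume 4 or 6 mL/kg. Saphenous plasma collected over 24 h and measured by LC/MS/MS. F calculated as the dose-normalized oral/iv AUC ratio against 2 mg/kg iv.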

Data set [10] can be described thus: Oral bioavailability in Beagle dog at 50 mg/kg administered through Phosal formulation. The following applies: in vivo. The class given is ADME, organism-based, Canis lupus familiaris. In short, it runs like this:
as §2

Molecules are shown by their SMILES. Where only a bound is given, the exact number is not on record here.

By IC50 is commonly meant the concentration that inhibits the measured activity by half. By clearance is commonly meant a measure of how efficiently the substance is removed, as volume per time. Higher therefore signals efficient removal. A word on the bioavailability: it is the share of a dose that reaches the circulation, judged against a reference dose that is usually intravenous. Read a high bioavailability as much systemic uptake. Consider `O=C(O)c1ccc(CCCc2c(CCNS(=O)(=O)c3ccccc3-c3ccccc3)n(C(c3ccccc3)c3ccccc3)c3ccc(Cl)cc23)cc1`, for which the IC50 is 40 nM in data set [1] and 60 nM in data set [2]. For the same molecule, the clearance in [3] is 2.3 mL/min/kg. The same molecule registered a bioavailability in data set [4] of 0.4%.

Turning to `O=C(O)c1ccc(OCCc2c(CCNS(=O)(=O)c3c(F)cccc3C(F)(F)F)n(C(c3ccccc3)c3ccccc3)c3ccc(Cl)cc23)cc1`, the IC50 was found to be 180 nM in data set [1] and 150 nM in data set [2]. The clearance in data set [3] worked out at 15.3 mL/min/kg. In data set [4], this molecule came in with a bioavailability of 3%.

On to `O=C(O)c1ccc(OCCc2c(CCNS(=O)(=O)c3c(Cl)cccc3Cl)n(C(c3ccccc3)c3ccccc3)c3ccc(Cl)cc23)cc1`, for which the values for the 50% inhibitory concentration (IC50) in data set [1] and in data set [2] were 260 nM and 210 nM, respectively. Moreover, the clearance in data set [3] came to 16.3 mL/min/kg. For the same molecule, in data set [4], the bioavailability is 2.9%.

`COc1ccccc1S(=O)(=O)NCCc1c(CCOc2ccc(C(=O)O)cc2)c2cc(Cl)ccc2n1C(c1ccccc1)c1ccccc1`: the figures for the IC50 in [1] and in data set [2] were 180 nM and 60 nM, respectively. This molecule came in with a clearance in data set [3] of 18.6 mL/min/kg. The bioavailability in data set [4] was less than 0.1%.

Turning to `O=C(O)c1ccc(CCCc2c(CCNS(=O)(=O)Cc3ccc(Cl)c(Cl)c3)n(C(c3ccccc3)c3ccccc3)c3ccc(Cl)cc23)cc1` [EFIPLADIB], the IC50 in data set [1] turned out to be 40 nM; in data set [2] it was 70 nM. The values for the bioavailability in data set [4] and in [5] were 1% and 6%, respectively.

With `O=C(O)c1ccc(CCCc2c(CCNS(=O)(=O)c3ccccc3Br)n(C(c3ccccc3)c3ccccc3)c3ccc(Cl)cc23)cc1`, the IC50 in data set [1] turned out to be 100 nM; in data set [2], 120 nM. For the same molecule, the clearance in [3] stood at 6.5 mL/min/kg. The bioavailability in [4] came out at 1.9%.

On to `O=C(O)c1ccc(OCCc2c(CCNS(=O)(=O)c3ccccc3OC(F)(F)F)n(C(c3ccccc3)c3ccccc3)c3ccc(Cl)cc23)cc1`, for which the half-maximal inhibitory concentration (IC50) was 350 nM in data set [1] and 360 nM in data set [2]. In data set [3], this molecule displayed a clearance of 12.4 mL/min/kg. The same molecule had a bioavailability in data set [4] of 15.4%.

Consider `Cc1ccccc1S(=O)(=O)NCCc1c(CCCc2ccc(C(=O)O)cc2)c2cc(Cl)ccc2n1C(c1ccccc1)c1ccccc1`, for which the figures for the half-maximal inhibitory concentration (IC50) in data set [1] and in data set [2] were 90 nM and 95 nM, respectively. The clearance in data set [3] is 10.3 mL/min/kg. This molecule displayed a bioavailability in [4] of 8.6%.

Turning to `O=C(O)c1ccc(OCCc2c(CCNS(=O)(=O)Cc3ccc(Cl)c(Cl)c3)n(C(c3ccccc3)c3ccccc3)c3ccc(Cl)cc23)cc1` [ECOPLADIB], in [2], the IC50 is 160 nM. Moreover, the bioavailability in data set [4] amounted to 6%.

`O=C(O)c1ccc(OCCc2c(CCNS(=O)(=O)c3ccccc3Br)n(C(c3ccccc3)c3ccccc3)c3ccc(Cl)cc23)cc1`: the IC50 in [1] was 520 nM; in data set [2], 320 nM. Moreover, the clearance in [3] stood at 3.1 mL/min/kg. Also, in data set [4], the bioavailability is less than 0.2%.

As for `O=C(O)c1ccc(OCCc2c(CCNS(=O)(=O)Cc3ccccc3)n(C(c3ccccc3)c3ccccc3)c3ccc(Cl)cc23)cc1`, the IC50 is 110 nM in data set [1] and 120 nM in data set [2]. The same molecule had a bioavailability in data set [4] of 3.9%.

On to `O=C(O)c1ccc(OCCc2c(CCNS(=O)(=O)c3ccccc3)n(C(c3ccccc3)c3ccccc3)c3ccc(Cl)cc23)cc1`, for which the 50% inhibitory concentration (IC50) in data set [1] amounted to 3000 nM; in data set [2], 1000 nM. Also, in [3], the clearance was 73 mL/min/kg.

`O=C(O)c1ccc(CCCc2c(CCNS(=O)(=O)Cc3ccccc3)n(C(c3ccccc3)c3ccccc3)c3ccc(Cl)cc23)cc1`: the half-inhibitory concentration (IC50) in data set [1] is 40 nM; in data set [2], 80 nM. Moreover, in data set [3], the clearance was found to be 13 mL/min/kg. For the same molecule, the bioavailability worked out at 3.8% in [6] and 7.2% in data set [7].

On to `Cc1cccc(C)c1S(=O)(=O)NCCc1c(CCCc2ccc(C(=O)O)cc2)c2cc(Cl)ccc2n1C(c1ccccc1)c1ccccc1`, for which the figures for the IC50 in data set [1] and in data set [2] were 47 nM and 75 nM, respectively. In data set [3], this molecule yielded a clearance of 10.5 mL/min/kg. The molecule also came in with a bioavailability in data set [4] of 1.3%.

On to `O=C(O)c1ccc(CCCc2c(CCNS(=O)(=O)c3cccc(-c4ccccc4)c3)n(C(c3ccccc3)c3ccccc3)c3ccc(Cl)cc23)cc1`, for which the IC50 amounted to 180 nM in [1] and 220 nM in [2].

Regarding `O=C(O)c1ccc(CCCc2c(CCNS(=O)(=O)c3ccccc3F)n(C(c3ccccc3)c3ccccc3)c3ccc(Cl)cc23)cc1`, the figures for the 50% inhibitory concentration (IC50) in data set [1] and in data set [2] were 190 nM and 220 nM, respectively. In data set [3], this molecule had a clearance of 8.8 mL/min/kg. In [4], this molecule showed a bioavailability of 4%.

On to `O=C(O)c1ccc(CCCc2c(CCNS(=O)(=O)c3c(Cl)cccc3Cl)n(C(c3ccccc3)c3ccccc3)c3ccc(Cl)cc23)cc1`, for which the half-maximal inhibitory concentration (IC50) in [1] stood at 60 nM; in data set [2] it was 100 nM. In data set [3], this molecule displayed a clearance of 8.5 mL/min/kg. The bioavailability in [4] was determined as 3.8%.

Take `Cc1cccc(C)c1CS(=O)(=O)NCCc1c(CCCc2ccc(C(=O)O)cc2)c2cc(Cl)ccc2n1C(c1ccccc1)c1ccccc1`: the IC50 in data set [1] was found to be 14 nM; in data set [2] it was 30 nM. Also, the values for the clearance in [3] and in [8] were 4 mL/min/kg and 0.6 mL/min/kg, respectively. In addition, the bioavailability in data set [4] is 1%; in data set [5] it was 3.5%; in data set [9], 0.08%; in data set [10] it was 1.5%.

As for `O=C(O)c1ccc(OCCc2c(CCNS(=O)(=O)c3cccc(-c4ccccc4)c3)n(C(c3ccccc3)c3ccccc3)c3ccc(Cl)cc23)cc1`, the IC50 in data set [1] amounted to 570 nM; in data set [2] it was 600 nM.

With `O=C(O)c1ccc(CCCc2c(CCNS(=O)(=O)c3ccccc3Cl)n(C(c3ccccc3)c3ccccc3)c3ccc(Cl)cc23)cc1`, the IC50 in data set [1] turned out to be 100 nM; in data set [2], 200 nM. In data set [3], this molecule displayed a clearance of 9.4 mL/min/kg. In addition, the bioavailability in data set [4] came to 13.7%.

With `COc1ccccc1S(=O)(=O)NCCc1c(CCCc2ccc(C(=O)O)cc2)c2cc(Cl)ccc2n1C(c1ccccc1)c1ccccc1`, the results for the concentration for half-maximal inhibition (IC50) in [1] and in [2] were 100 nM and 200 nM, respectively. This molecule also registered a clearance in [3] of 10.7 mL/min/kg. The bioavailability in [4] was 7.8%.

`O=C(O)c1ccc(OCCc2c(CCNS(=O)(=O)c3ccccc3Cl)n(C(c3ccccc3)c3ccccc3)c3ccc(Cl)cc23)cc1`: the IC50 came to 400 nM in data set [1] and 550 nM in [2]. In addition, in [3], the clearance amounted to 31 mL/min/kg. The molecule also yielded a bioavailability in [4] of 39%.

For the molecule `O=C(O)c1ccc(OCCc2c(CCNS(=O)(=O)c3ccccc3F)n(C(c3ccccc3)c3ccccc3)c3ccc(Cl)cc23)cc1`, the results for the concentration for half-maximal inhibition (IC50) in [1] and in [2] were 600 nM and 150 nM, respectively. The same molecule registered a clearance in data set [3] of 28 mL/min/kg. In data set [4], the bioavailability turned out to be 6%.

With `O=C(O)c1ccc(CCCc2c(CCNS(=O)(=O)c3ccccc3OC(F)(F)F)n(C(c3ccccc3)c3ccccc3)c3ccc(Cl)cc23)cc1`, the 50% inhibitory concentration (IC50) in data set [1] stood at 100 nM; in data set [2], 200 nM. In addition, the clearance in [3] turned out to be 5.2 mL/min/kg. For the same molecule, the bioavailability in data set [4] was determined as 4.6%.

On to `Cc1cccc(C)c1S(=O)(=O)NCCc1c(CCOc2ccc(C(=O)O)cc2)c2cc(Cl)ccc2n1C(c1ccccc1)c1ccccc1`, for which the IC50 was 100 nM in data set [1] and 95 nM in [2]. This molecule had a clearance in data set [3] of 6.1 mL/min/kg. Also, in [4], the bioavailability was determined as 6%.

In the case of `O=C(O)c1ccc(OCCc2c(CCNS(=O)(=O)c3ccccc3-c3ccccc3)n(C(c3ccccc3)c3ccccc3)c3ccc(Cl)cc23)cc1`, the IC50 in [1] was found to be 110 nM; in [2] it was 150 nM. Also, the clearance in [3] amounted to 4.5 mL/min/kg. In [4], this molecule had a bioavailability of less than 0.1%.

For `Cc1ccccc1S(=O)(=O)NCCc1c(CCOc2ccc(C(=O)O)cc2)c2cc(Cl)ccc2n1C(c1ccccc1)c1ccccc1`, the IC50 is 340 nM in data set [1] and 160 nM in data set [2]. Moreover, the clearance in data set [3] stood at 61 mL/min/kg.

The values are drawn from ChEMBL document CHEMBL1141604, “Benzenesulfonamide indole inhibitors of cytosolic phospholipase A2alpha: optimization of in vitro potency and rat pharmacokinetics for oral efficacy” (Bioorg Med Chem, 2008).
